Active and inactive are the calls of the source. The calls are words filed in the database; no cut-off is given here.
Legend:
Mus musculus [1] = experiment: Inhibition of DPP4 in mouse plasma at 30 to 100 mg/kg, po; type: functional, organism-based
Mus musculus [2] = species: Mus musculus; experiment: Metabolic stability in mouse; type: ADME, organism-based; conditions: in vivo
Homo sapiens = species: Homo sapiens; experiment: Metabolic stability in human; type: ADME, organism-based; conditions: in vivo
Mus musculus [3] = experiment: Antidiabetic activity in po dosed ICR mouse assessed as blood glucose excursion after 20 to 120 mins by oral glucose tolerance test; type: functional, organism-based
Summary of the method: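 ICR mice dosed orally with distilled water vehicle or compound at 1, 3 or 10 mg/kg (10 mL/kg). Tail-nick blood glucose read by glucometer 30 min after dosing, then oral glucose challenge 2 g/kg (10 mL/kg). Blood glucose measured from tail bleeds at 20, 40, 60 and 120 min after glucose.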

Mus musculus [4] = experiment: Inhibition of DPP4 in po dosed mouse plasma; type: functional, organism-based

Row | Structure (SMILES) | inhibition (Mus musculus [1]) | Stability (Mus musculus [2]) | Stability (Homo sapiens) | Activity (Mus musculus [3]) | inhibition (Mus musculus [4])
1 | N[C@@H](CC(=O)NC1(c2cccc(-c3cncs3)c2)CCS(=O)(=O)CC1)Cc1cc(F)c(F)cc1F | inactive | Stable | Stable | – | –
2 | N[C@@H](CC(=O)NC1(c2cccc(-n3ccnc3)c2)CCS(=O)(=O)CC1)Cc1cc(F)c(F)cc1F | inactive | Stable | Stable | – | –
3 | N[C@@H](CC(=O)NC1(c2nc(-c3ccccc3)cs2)CCS(=O)(=O)CC1)Cc1cc(F)c(F)cc1F | – | Stable | Stable | Dose-dependent effect | Dose-dependent effect
